# HIF act – HIF pathway transcriptional activation; U2OS HRE-luciferase reporter, luminescence; normalized: DMSO 0%, desferrioxamine 100%; activation, % at 7.5 µM (by protocol); 300,000 tested, 0.32% active;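 active = mean activation of at least 10% of the iron chelator positive control signal, with at least half of replicates also reaching 10%; inconclusive = mean and replicate majority disagree about reaching 10%; inactive = mean and most replicates under 10%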
# T cruzi repl – T. cruzi replication inhibition; T. cruzi beta-gal in NIH3T3, luminescence, 90 h; 300,000 tested, 1.4% active; inhibition, % (test concentration not listed);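 active = mean inhibition across valid replicates above about 55%, limit read from the data; inconclusive = mean below that limit but half or more replicates reach it; inactive = mean below it, under half of replicates reach it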;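 also: signal also drops with host cell toxicity which is not excluded here; 0% = plate median of DMSO wells and 100% = zero luminescence signal; higher percent means less beta-gal luminescence so fewer parasites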
#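 System: mouse NIH/3T3 fibroblasts infected with β-gal-expressing T. cruzi Tulahuen C4 / Input: NIH/3T3 cells, 5,000 per well / Buffer or medium: Low-serum DMEM with 2% FBS / Probe or stimulus: 5000 reporter trypomastigotes per well / Schedule: ≥90 h infection period, 3 h prior cell attachment / Measured by: GalScreen luminescence, 60 min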
# PolyA inhibitor – yeast polyadenylation inhibition. S. cerevisiae SKY197-pL101 polyadenylation reporter, beta-gal luminescence; efflux-impaired pdr1/pdr3 knockout yeast; score 100 = 6 SD above DMSO. activity score, % at 12 µM. 300,000 tested, 0.02% active. AID 1875;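 active = lowest replicate activity score at least 50, where 100 means six control SD above control mean; inconclusive = lowest score under 50 but half or more replicates reach 50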;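 also: yeast exposed to compound for 9 h at 30 °C; higher score means more reporter readthrough which indicates perturbed polyadenylation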
# Beta cell apopt – blocks beta cell apoptosis; INS-1E cytokine-induced death, ATP luminescence, 48 h; percent of positive-control rescue, neutral wells zero; protection from apoptosis, % (test concentration not listed); 300,000 tested, 0.8% active;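 active = Every replicate reaches about 75%, or at least half do and their mean reaches it too, limit read from the data; inconclusive = At least half of replicates reach the limit but their mean does not; inactive = Under half of replicates reach the limit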;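 also: 0% = cytokine-treated negative control wells and 100% = positive control rescue; higher means more ATP so stronger rescue from cytokine killing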
# Calb FLC – affects C. albicans growth with fluconazole; C. albicans CaCi-2 (fluconazole-resistant clinical isolate) + fluconazole, Alamar Blue growth, 48 h; growth inhibition, % (test concentration not listed); AID 1979; 300,000 tested, 0.57% active;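 active = growth inhibition above about 58% in most replicates, limit read from the data, passing the limit was not always enough; inconclusive = exactly half the replicates above a set limit; inactive = most replicates below a set limit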;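 also: all wells also contain fluconazole at 8 µg/ml as a sub-toxic cotreatment; 0% = median of DMSO wells and 100% = median of geldanamycin control wells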
# CSC inhib – blocks cancer stem cells; inhibition, % at 7.5 µM; cancer stem cell-like cells viability, luminescence; 300,000 tested, 1.1% active; in the data active = inhibition above about 75%; inconclusive = no clear call, values can overlap the other calls; tested in HMLE shEcad cells
# Numbers without * were called inactive; ? = inconclusive; nt = no result shown. The list is not random: actives were taken first. Their share in the collection is about 3.1%.
SMILES,HIF act,T cruzi repl,PolyA inhibitor,Beta cell apopt,Calb FLC,CSC inhib
O=C1NC(=S)N/C1=C\c1ccc(N2CCOCC2)cc1,1,-11,4,-2,-19,-6
CCOc1ccc(N(C)c2ccc(/C=C3/SC(=S)NC3=O)cc2)cc1,-1,6,-2,1,13,97*
CCOc1ccc(/C=N/Nc2ccc(Cl)nn2)c(O)c1,1,-2,-2,119*,5,15
O=C(CCn1nnc2ccccc21)OCC(=O)c1ccc(F)cc1,-1,-11,9,-11,-4,1
C=CC[C@@H](CC(=O)OC(C)(C)C)C(=O)OC[C@H]1CCCN1C(=O)[C@@H](CC=C)CC(=O)N(CCO)Cc1ccccc1,nt,nt,nt,-8,nt,4
CCCOC(=O)c1cccc(Nc2nc(-c3cccnc3)nc3ccccc23)c1,0,65*,3,30,-18,72
CCN(CC)S(=O)(=O)c1ccc(NC(=O)c2ccc(N3CCCC3=O)cc2)cc1,nt,nt,nt,3,nt,6
CCCCN(CC)S(=O)(=O)c1ccc(C(=O)Nc2nnc(-c3cccs3)o2)cc1,0,63*,-6,1,-4,41
COc1cc(-c2noc(C)c2C(=O)NCCCN2CCOCC2)cc(OC)c1OC,nt,nt,nt,-2,nt,-7
Cc1cccc(C)c1NC(=O)CS(=O)CC(=O)NCC1OCCc2ccccc21 (stereo unspecified),0,-1,23,0,-1,-13
CC(=O)NC(c1ccco1)c1cc(F)c2cccnc2c1O (stereo unspecified),nt,nt,nt,82*,nt,22
Cc1ccc(C)c(NC(=O)c2cccc(Oc3ccc([N+](=O)[O-])cc3Cl)c2)c1,-1,55*,17,-5,25,50
CC1(C)C(C#N)=C(N)OC2=C1C(=O)CCC2,0,-10,-13,1,-1,-3
O=C(Nc1cccc(NC(=O)c2cccnc2)c1)c1ccccc1,0,6,13,-4,-9,-5
O=[N+]([O-])c1cc2cccnc2c2ncccc12,1,24,-7,2,12,37
C/C(=N\Nc1nc2ccccc2[nH]1)c1ccccn1,179*,42,-11,92*,-1,nt
O=[N+]([O-])c1ccc(S(=O)(=O)c2ccccc2)nc1,-1,73*,2,106*,-10,102*
C[C@@H]1CC=C[C@H]2[C@H]1C(=O)N(Cc1ccccc1)[C@H]2c1ccoc1,0,-3,?,-12,-6,15
N#CCCN(C(=O)c1ccc2c(=O)n3c(nc2c1)CCCCC3)c1ccccc1,0,-8,22,-6,-6,-12
CSc1ccccc1C(=O)NC1CCSc2ccccc21 (stereo unspecified),0,24,-12,0,-7,-6
COc1cccc(/C=N/NC(=O)c2cc3cc([N+](=O)[O-])ccc3s2)c1O,nt,23,6,82*,-11,106*
COc1ccc(-c2cc([C@H]3[C@H]4C=CC[C@@H](C)[C@@H]4C(=O)N3Cc3ccccc3)ccc2F)cc1OC,0,16,4,7,-7,-1
CS/C(=N\S(=O)(=O)c1cccs1)Nc1ccc(Br)cc1F,0,-22,9,7,101*,-11
COc1ccc(Cc2nnc(N/N=C/c3ccc(O)cc3)[nH]c2=O)cc1OC,2,11,16,99*,5,102*
Cc1nn(Cc2ccccc2)c(C)c1CNC(=O)[C@H](C)N=C1NS(=O)(=O)c2ccccc21,nt,nt,nt,4,nt,-16
SMILES,HIF act,T cruzi repl,PolyA inhibitor,Beta cell apopt,Calb FLC,CSC inhib
O=C(NCc1cccs1)C(=O)c1cn(CC(=O)N2CCOCC2)c2ccccc12,0,-5,18,nt,0,nt
Cc1occc1C(=O)N1CCCC(CCC(=O)NCc2ccc(F)c(F)c2)C1 (stereo unspecified),0,-6,5,-3,4,-4
C=CCOc1ccc(/C=C2\SC(N)=NC2=O)cc1OC,12*,-5,16,nt,8,4
CCCCCCCC/C=C\CCCCCCCC(=O)NCCc1ccc(O)c(O)c1,nt,nt,nt,?,nt,100*
CCc1ccc(N=c2c([N+](=O)[O-])nn(-c3ccc4c(c3)OCCO4)n2O)cc1,0,62*,-1,7,-2,nt
O=C(CCC(=O)c1ccc(F)cc1)NC1CCCN(Cc2ccccc2F)C1 (stereo unspecified),-3,13,-6,-4,6,-8

# High-throughput results as filed in PubChem BioAssay.
